The record followed here is ChEMBL document CHEMBL1828517, “Synthesis, evaluation and application of polycyclic fluorescent analogues as N-methyl-D-aspartate receptor and voltage gated calcium channel ligands” (Eur J Med Chem, 2011).

Experiment [1] has as its target T1, Glutamate NMDA receptor (Rattus norvegicus) (UniProt P35439+Q00959+Q00960+Q00961+Q62645+Q8VHN2+Q9R1M7). Briefly: Antagonist activity at NMDA receptor in Sprague-Dawley rat striatal synaptoneurosomes assessed as inhibition of NMDA/glycine-induced calcium flux at 100 uM by spectrofluorimetric analysis relative to control. It counts as functional. A digest of the protocol: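 Male Sprague-Dawley rat brain synaptoneurosomes are loaded with Mag-Fura-2/Fura-2 AM (5 μM final) for 10 min at 37 °C and resuspended in Krebs-HEPES pH 7.4. Compounds at 100 μM (0.1% DMSO final) are preincubated 5 min at 37 °C. NMDA (100 μM) plus glycine (100 μM) is added at 10 s and ratiometric fluorescence is read. Results are % of the DMSO control, 3 preparations × 3 determinations.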
On the technique in general: Calcium assays in cells follow changes in intracellular calcium, usually with a dye or a luminescent sensor.

In experiment [2] the target is T1, Glutamate NMDA receptor (Rattus norvegicus). Briefly: Binding affinity to NMDA receptor in Sprague-Dawley rat striatal synaptoneurosomes at 100 uM after 30 mins by competition binding assay in presence of MK-801. It counts as protein-complex assay. The essentials: (§1)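 Unloaded rat synaptoneurosomes (0.6 mg/ml) are resuspended in Krebs-HEPES at 37 °C and given the fluorescent ligand (100 μM) alone or with a competitor at 100 μM (DMSO <0.1%). NMDA (100 μM) plus glycine (100 μM) is added, followed by 30 min at 37 °C. The pellet is washed and resuspended, and fluorescence is read at 324/455 nm. Results are % of ligand-alone intensity; n = 9.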

Experiment [3] concerns Glutamate NMDA receptor (Rattus norvegicus). In words: Antagonist activity at NMDA receptor in Sprague-Dawley rat striatal synaptoneurosomes assessed as inhibition of NMDA/glycine-induced calcium flux at 100 uM by spectrofluorimetric analysis relative to control.
Experiment [4] addresses T1, Glutamate NMDA receptor (Rattus norvegicus). In words: Binding affinity to NMDA receptor in Sprague-Dawley rat striatal synaptoneurosomes at 100 uM after 30 mins by competition binding assay in presence of NGP1-01. Format: protein-complex assay. The essentials: as §1
The target in a further experiment is Glutamate NMDA receptor. In words: Antagonist activity at NMDA receptor in Sprague-Dawley rat striatal synaptoneurosomes assessed as inhibition of NMDA/glycine-induced calcium flux by spectrofluorimetric analysis. It counts as functional. The essentials: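 Fura-2 AM-loaded rat synaptoneurosomes in Krebs-HEPES pH 7.4 at 37 °C. Compound is preincubated 5 min at log-spaced concentrations. Calcium influx is triggered with NMDA (100 μM) plus glycine (100 μM) and measured by ratiometric spectrofluorimetry. The concentration-response is fitted to a four-parameter logistic equation; 3 preparations × 3 determinations.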

Experiment [5] can be described thus: Antagonist activity at voltage gated calcium channel in Sprague-Dawley rat striatal synaptoneurosomes assessed as inhibition of KCl-induced calcium flux at 100 uM by spectrofluorimetric analysis relative to control. Format: functional. A digest of the protocol: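 Rat synaptoneurosomes loaded with Fura-2 AM (5 μM final, 10 min, 37 °C) in Krebs-HEPES pH 7.4. Compounds at 100 μM (0.1% DMSO) are preincubated 5 min at 37 °C. Depolarization is done at 10 s with KCl (140 mM) solution. Baseline is subtracted from peak fluorescence, the KCl-induced rise is taken as 100%, and inhibition is expressed relative to it.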

Experiment [6] addresses T1, Glutamate NMDA receptor (Rattus norvegicus). In words: Binding affinity to NMDA receptor in Sprague-Dawley rat striatal synaptoneurosomes at 100 uM after 30 mins by competition binding assay in presence of amantadine. Format: protein-complex assay. A digest of the protocol:
as §1

Molecules are shown by their SMILES. pIC50: −log10 of the molar value. Calls of active or inactive are those of the source. The calls are words filed in the database; no cut-off is given here.

By inhibition is commonly meant how much of the control response was suppressed. On to `CNc1ccccc1C(=O)NC12CC3CC(CC(C3)C1)C2`, for which the inhibition result in experiment [1] was “inactive”.

Turning to `O=[N+]([O-])c1ccc(NC23CC4CC(CC(C4)C2)C3)c([N+](=O)[O-])c1`, the inhibition in experiment [1] amounted to 19.2%.

Turning to `O=C(NC12CC3CC(CC(C3)C1)C2)c1cc2ccccc2oc1=O`, in experiment [1], the inhibition was 20.3%.

The pIC50 is −log10 of the IC50, conventionally taken in molar units. For the compound `CN(C)c1cccc2c(S(=O)(=O)NCCCNC34CC5CC(CC(C5)C3)C4)cccc12`, the inhibition result in experiment [2], in experiment [4] and in experiment [6] was “inactive” throughout. Besides, the “inhibition (INH)” value in experiment [3] came to 62.97%; in experiment [5], 36.74%. Also, the negative logarithm of the IC50 (pIC50) at Glutamate NMDA receptor is 6.57. The inhibition in experiment [1] is 37%.

`O=[N+]([O-])c1ccc(NCCCNC23CC4CC(CC(C4)C2)C3)c([N+](=O)[O-])c1`: the “inhibition (INH)” value was 76.59% in experiment [3] and 88.5% in experiment [5]. Further, in experiment [1], the inhibition came out at 23.4%.

On to `CNc1ccccc1C(=O)NCCCNC12CC3CC(CC(C3)C1)C2`, for which the “inhibition (INH)” value was determined as 88.02% in experiment [3] and 87.91% in experiment [5]. For the same compound, the inhibition in experiment [1] was found to be 12%.

Take `O=C(OC12C3C4CC5C6C4C1C6C1(OCCCN12)C53)c1n[nH]c2ccccc12` (configuration not stated): the “inhibition (INH)” value is recorded as 77.89% in experiment [3] and 83.62% in experiment [5]. In addition, the inhibition in experiment [1] is 13.6%.

As to `N#CCCNC12CC3CC(CC(C3)C1)C2`, the inhibition in experiment [1] stood at 19.3%.

For the compound `N#Cc1c2ccccc2cn1C12CC3CC(CC(C3)C1)C2`, in experiment [1], the inhibition amounted to 16%.

As to `O=C(NCCCNC12CC3CC(CC(C3)C1)C2)c1n[nH]c2ccccc12`, the “inhibition (INH)” value stood at 95.19% in experiment [3] and 86.91% in experiment [5]. Also, the inhibition entry in experiment [1] is “inactive”.

`OC12C3C4CC5C6C4C1C6C1(OCCCN21)C53` (configuration not stated): the figures for the “inhibition (INH)” value in experiment [3] and in experiment [5] were 77.29% and 87.24%, respectively. For the same compound, the inhibition in experiment [1] is 22.7%.

Regarding `N#Cc1c2ccccc2cn1CCCNC12CC3CC(CC(C3)C1)C2`, the “inhibition (INH)” value in experiment [3] came to 86.41%; in experiment [5] it was 45.92%. In addition, in experiment [1], the inhibition stood at 13.6%.

On to `CNc1ccccc1C(=O)OC12C3C4CC5C6C4C1C6C1(OCCCN12)C53` (configuration not stated), for which the “inhibition (INH)” value in experiment [3] is recorded as 86.41%; in experiment [5], 84.79%. Also, the inhibition in experiment [1] was determined as 12%.

In the case of `O=C(NC12CC3CC(CC(C3)C1)C2)c1n[nH]c2ccccc12`, the “inhibition (INH)” value in experiment [3] came to 83.7%. The inhibition in experiment [1] turned out to be 16%.

Turning to `CN(C)c1cccc2c(S(=O)(=O)NC34CC5CC(CC(C5)C3)C4)cccc12`, the inhibition in experiment [1] was found to be 21.9%.

In the case of `O=C(NCCCNC12CC3CC(CC(C3)C1)C2)c1cc2ccccc2oc1=O`, the “inhibition (INH)” value in experiment [3] stood at 86.77%; in experiment [5] it was 67.99%. Also, the inhibition in experiment [1] is 13.2%.

Regarding `NCCCNC12CC3CC(CC(C3)C1)C2`, the inhibition (INH) in experiment [3] was found to be 91%; in experiment [5] it was 89.3%. Moreover, the inhibition in experiment [1] was 9.01%.
